PMC10868414 (Pharmaceutical Biology, 2024)

Assays:
[1] = SDS at 1.0% w/w mixed in diet; ref Elder [1983]; cited from earlier work
[2] = Elimination of andrographolide in urine and feces; type: in vivo, beagle dogs
How it was run: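 Male beagles (2.0–2.5 y, 10–15 kg; n = 4/group), fasted 10 h with water, caged singly; oral capsules equivalent to 3 mg/kg andrographolide, single dose and daily for 7 days. Urine centrifuged; feces mixed 50:50 w/v with methanol. Samples hydrolysed with β-glucuronidase solution (1,000 U/mL, pH 6.8, 37 °C, 30 min), methanol-precipitated with digoxin internal standard, LC-MS/MS (triple quadrupole); mean ± SD.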

[3] = Lipinski's Rule of Five criterion; ref Lipinski et al. [2001]; cited from earlier work
[4] = poor water solubility and high permeability; ref Lee et al. [2019]; cited from earlier work

Row | dose excreted ([2]; beagle, dog, urine, po, 3 mg/kg) [%] | Feces excretion of andrographolide ([2]; of the administered dose, after oral administration of A. paniculata formulations) | Compound | Abnormalities in long-term study [1] | logP value [3] | Biopharmaceutics Classification System (BCS) category [4]
1 |  |  | CCCCCCCCCCCCOS(=O)(=O)[O-].[Na+] [SDS, Sodium dodecyl sulfate] | did not result in any abnormalities |  | 
2 | 0.1 to 1 | less than 0.4% | C=C1CC[C@@H]2[C@](C)(CO)[C@H](O)CC[C@@]2(C)[C@@H]1C/C=C1/C(=O)OC[C@H]1O [andrographolide, Andrographolide] |  | lower than 5 | BCS class II
